Measured values reported in ChEMBL document CHEMBL1157126, “Synthesis and biological activity of N(4)-phenylsubstituted-6-(2,4-dichloro phenylmethyl)-7H-pyrrolo[2,3-d]pyrimidine-2,4-diamines as vascular endothelial growth factor receptor-2 inhibitors and antiangiogenic and antitumor agents” (Bioorg Med Chem, 2010).
The source made the active and inactive calls. No cut-off for these calls is given here.

target: T1, Vascular endothelial growth factor receptor 2 (Homo sapiens, UniProt P35968); experiment: Inhibition of VEGFR2 phosphorylation in human U251 cells after 10 mins by FLISA; assay type: cell-based, U-251; conditions: not given
T1 sequence (P35968 whole entry): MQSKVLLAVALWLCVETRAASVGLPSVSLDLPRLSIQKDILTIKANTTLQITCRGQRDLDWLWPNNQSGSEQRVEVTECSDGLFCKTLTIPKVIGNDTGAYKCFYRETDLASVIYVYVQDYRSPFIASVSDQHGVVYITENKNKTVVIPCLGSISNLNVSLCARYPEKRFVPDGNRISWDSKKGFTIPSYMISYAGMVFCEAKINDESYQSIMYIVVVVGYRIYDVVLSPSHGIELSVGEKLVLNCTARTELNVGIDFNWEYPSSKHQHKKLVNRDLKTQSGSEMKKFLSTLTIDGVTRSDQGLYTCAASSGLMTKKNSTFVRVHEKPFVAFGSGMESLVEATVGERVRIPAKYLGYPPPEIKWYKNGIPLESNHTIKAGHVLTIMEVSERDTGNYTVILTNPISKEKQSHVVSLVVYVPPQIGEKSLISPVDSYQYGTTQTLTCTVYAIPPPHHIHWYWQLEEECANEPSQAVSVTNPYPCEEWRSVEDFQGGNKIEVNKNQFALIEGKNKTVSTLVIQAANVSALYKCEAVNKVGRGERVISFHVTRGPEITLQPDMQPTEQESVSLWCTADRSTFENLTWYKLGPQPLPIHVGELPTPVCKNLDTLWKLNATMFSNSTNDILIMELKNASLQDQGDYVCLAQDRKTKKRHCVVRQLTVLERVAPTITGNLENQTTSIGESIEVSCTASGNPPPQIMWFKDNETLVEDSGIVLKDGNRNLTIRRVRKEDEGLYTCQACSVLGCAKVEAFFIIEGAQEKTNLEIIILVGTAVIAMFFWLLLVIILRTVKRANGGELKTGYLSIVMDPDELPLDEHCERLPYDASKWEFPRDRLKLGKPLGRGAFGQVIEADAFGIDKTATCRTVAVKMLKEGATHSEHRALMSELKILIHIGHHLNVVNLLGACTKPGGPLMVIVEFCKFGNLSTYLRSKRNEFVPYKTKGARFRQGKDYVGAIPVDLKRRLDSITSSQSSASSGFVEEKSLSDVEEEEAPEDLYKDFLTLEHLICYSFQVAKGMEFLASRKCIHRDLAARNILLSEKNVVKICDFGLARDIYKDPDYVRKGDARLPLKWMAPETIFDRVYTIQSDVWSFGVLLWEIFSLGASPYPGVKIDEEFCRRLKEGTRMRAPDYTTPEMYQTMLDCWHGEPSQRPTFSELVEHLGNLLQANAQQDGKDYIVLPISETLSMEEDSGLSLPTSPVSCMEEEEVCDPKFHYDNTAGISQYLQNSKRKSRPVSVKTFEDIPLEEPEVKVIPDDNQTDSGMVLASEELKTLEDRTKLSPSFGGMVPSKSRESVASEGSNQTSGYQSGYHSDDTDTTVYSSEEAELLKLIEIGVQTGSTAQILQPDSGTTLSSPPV

SMILES | IC50
CC(C)c1ccccc1Nc1nc(N)nc2[nH]c(Cc3ccc(Cl)cc3Cl)cc12 | > 300 µM
Nc1nc(Nc2cccc(F)c2)c2cc(Cc3ccc(Cl)cc3Cl)[nH]c2n1 | 0.3 µM
CC(C)c1ccc(Nc2nc(N)nc3[nH]c(Cc4ccc(Cl)cc4Cl)cc23)cc1 | 1.4 µM
C#Cc1cccc(Nc2nc(N)nc3[nH]c(Cc4ccc(Cl)cc4Cl)cc23)c1 | 85.6 µM
Clc1ccc(Cc2cc3c(Nc4cccc(Br)c4)ncnc3[nH]2)c(Cl)c1 | > 300 µM
Nc1nc(Nc2ccc(Br)cc2Cl)c2cc(Cc3ccc(Cl)cc3Cl)[nH]c2n1 | 0.1 µM
Nc1nc(Nc2ccc(Cl)cc2F)c2cc(Cc3ccc(Cl)cc3Cl)[nH]c2n1 | 45.7 µM
C#Cc1cccc(Nc2ncnc3[nH]c(Cc4ccc(Cl)cc4Cl)cc23)c1 | > 300 µM
Nc1nc(Nc2ccc(C(F)(F)F)c(F)c2)c2cc(Cc3ccc(Cl)cc3Cl)[nH]c2n1 | 113 µM
FC(F)(F)c1cccc(Nc2ncnc3[nH]c(Cc4ccc(Cl)cc4Cl)cc23)c1 | > 300 µM
COc1ccc(OC)c(Cc2cc3c(Nc4cccc(Br)c4)ncnc3[nH]2)c1 | > 300 µM
Nc1nc(Nc2cccc(C(F)(F)F)c2)c2cc(Cc3ccc(Cl)cc3Cl)[nH]c2n1 | > 300 µM
Cc1ccccc1Cc1cc2c(Nc3cccc(Br)c3)ncnc2[nH]1 | 27.2 µM

target: Vascular endothelial growth factor receptor 1 (Homo sapiens, UniProt P17948); experiment: Inhibition of VEGFR1 phosphorylation in human A498 cells after 10 mins by FLISA; assay type: cell-based; conditions: not given
Sequence (P17948 whole entry): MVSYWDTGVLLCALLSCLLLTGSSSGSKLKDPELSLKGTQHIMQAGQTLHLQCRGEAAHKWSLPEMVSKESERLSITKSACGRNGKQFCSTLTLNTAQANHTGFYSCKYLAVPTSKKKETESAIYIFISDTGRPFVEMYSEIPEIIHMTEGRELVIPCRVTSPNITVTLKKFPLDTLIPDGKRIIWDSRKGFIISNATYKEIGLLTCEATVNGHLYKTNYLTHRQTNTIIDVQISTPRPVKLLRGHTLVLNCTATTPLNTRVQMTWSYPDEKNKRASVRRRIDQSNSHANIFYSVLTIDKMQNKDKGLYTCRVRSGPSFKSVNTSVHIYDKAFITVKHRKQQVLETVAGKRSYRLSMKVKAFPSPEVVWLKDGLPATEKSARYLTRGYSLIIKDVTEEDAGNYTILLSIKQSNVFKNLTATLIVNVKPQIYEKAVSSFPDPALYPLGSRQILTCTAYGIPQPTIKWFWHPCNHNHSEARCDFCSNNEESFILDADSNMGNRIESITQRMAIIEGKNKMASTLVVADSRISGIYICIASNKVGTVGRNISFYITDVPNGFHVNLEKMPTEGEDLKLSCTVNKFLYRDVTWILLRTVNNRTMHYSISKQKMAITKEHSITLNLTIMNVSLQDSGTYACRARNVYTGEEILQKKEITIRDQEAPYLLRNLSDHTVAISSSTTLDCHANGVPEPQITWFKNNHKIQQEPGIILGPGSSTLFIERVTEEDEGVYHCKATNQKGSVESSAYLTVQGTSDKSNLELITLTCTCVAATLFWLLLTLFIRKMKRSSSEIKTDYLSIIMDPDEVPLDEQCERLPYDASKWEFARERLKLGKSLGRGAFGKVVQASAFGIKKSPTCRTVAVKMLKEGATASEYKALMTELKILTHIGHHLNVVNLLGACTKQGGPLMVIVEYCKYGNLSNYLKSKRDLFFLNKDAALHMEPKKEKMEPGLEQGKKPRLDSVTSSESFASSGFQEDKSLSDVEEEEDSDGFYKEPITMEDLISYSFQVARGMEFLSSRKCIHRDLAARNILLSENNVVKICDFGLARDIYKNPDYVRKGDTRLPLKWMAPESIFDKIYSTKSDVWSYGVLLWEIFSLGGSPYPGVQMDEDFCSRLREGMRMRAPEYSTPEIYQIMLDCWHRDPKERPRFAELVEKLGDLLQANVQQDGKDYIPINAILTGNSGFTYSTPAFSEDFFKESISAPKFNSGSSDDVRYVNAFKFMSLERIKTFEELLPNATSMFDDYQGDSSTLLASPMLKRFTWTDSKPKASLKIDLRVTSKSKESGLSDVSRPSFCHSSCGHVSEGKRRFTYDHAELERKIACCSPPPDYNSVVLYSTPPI

SMILES | IC50
CC(C)c1ccccc1Nc1nc(N)nc2[nH]c(Cc3ccc(Cl)cc3Cl)cc12 | 163 µM
Nc1nc(Nc2cccc(F)c2)c2cc(Cc3ccc(Cl)cc3Cl)[nH]c2n1 | 163 µM
CC(C)c1ccc(Nc2nc(N)nc3[nH]c(Cc4ccc(Cl)cc4Cl)cc23)cc1 | 157 µM
C#Cc1cccc(Nc2nc(N)nc3[nH]c(Cc4ccc(Cl)cc4Cl)cc23)c1 | > 300 µM
Clc1ccc(Cc2cc3c(Nc4cccc(Br)c4)ncnc3[nH]2)c(Cl)c1 | 151 µM
Nc1nc(Nc2ccc(Br)cc2Cl)c2cc(Cc3ccc(Cl)cc3Cl)[nH]c2n1 | > 300 µM
Nc1nc(Nc2ccc(Cl)cc2F)c2cc(Cc3ccc(Cl)cc3Cl)[nH]c2n1 | 70.9 µM
C#Cc1cccc(Nc2ncnc3[nH]c(Cc4ccc(Cl)cc4Cl)cc23)c1 | > 300 µM
Nc1nc(Nc2ccc(C(F)(F)F)c(F)c2)c2cc(Cc3ccc(Cl)cc3Cl)[nH]c2n1 | > 300 µM
FC(F)(F)c1cccc(Nc2ncnc3[nH]c(Cc4ccc(Cl)cc4Cl)cc23)c1 | > 300 µM
COc1ccc(OC)c(Cc2cc3c(Nc4cccc(Br)c4)ncnc3[nH]2)c1 | > 300 µM
Nc1nc(Nc2cccc(C(F)(F)F)c2)c2cc(Cc3ccc(Cl)cc3Cl)[nH]c2n1 | 156 µM
Cc1ccccc1Cc1cc2c(Nc3cccc(Br)c3)ncnc2[nH]1 | > 300 µM

target: Epidermal growth factor receptor (Homo sapiens, UniProt P00533); experiment: Inhibition of EGFR phosphorylation in human A431 cells after 10 mins by FLISA; assay type: cell-based, A-431; conditions: not given
Sequence (P00533 whole entry): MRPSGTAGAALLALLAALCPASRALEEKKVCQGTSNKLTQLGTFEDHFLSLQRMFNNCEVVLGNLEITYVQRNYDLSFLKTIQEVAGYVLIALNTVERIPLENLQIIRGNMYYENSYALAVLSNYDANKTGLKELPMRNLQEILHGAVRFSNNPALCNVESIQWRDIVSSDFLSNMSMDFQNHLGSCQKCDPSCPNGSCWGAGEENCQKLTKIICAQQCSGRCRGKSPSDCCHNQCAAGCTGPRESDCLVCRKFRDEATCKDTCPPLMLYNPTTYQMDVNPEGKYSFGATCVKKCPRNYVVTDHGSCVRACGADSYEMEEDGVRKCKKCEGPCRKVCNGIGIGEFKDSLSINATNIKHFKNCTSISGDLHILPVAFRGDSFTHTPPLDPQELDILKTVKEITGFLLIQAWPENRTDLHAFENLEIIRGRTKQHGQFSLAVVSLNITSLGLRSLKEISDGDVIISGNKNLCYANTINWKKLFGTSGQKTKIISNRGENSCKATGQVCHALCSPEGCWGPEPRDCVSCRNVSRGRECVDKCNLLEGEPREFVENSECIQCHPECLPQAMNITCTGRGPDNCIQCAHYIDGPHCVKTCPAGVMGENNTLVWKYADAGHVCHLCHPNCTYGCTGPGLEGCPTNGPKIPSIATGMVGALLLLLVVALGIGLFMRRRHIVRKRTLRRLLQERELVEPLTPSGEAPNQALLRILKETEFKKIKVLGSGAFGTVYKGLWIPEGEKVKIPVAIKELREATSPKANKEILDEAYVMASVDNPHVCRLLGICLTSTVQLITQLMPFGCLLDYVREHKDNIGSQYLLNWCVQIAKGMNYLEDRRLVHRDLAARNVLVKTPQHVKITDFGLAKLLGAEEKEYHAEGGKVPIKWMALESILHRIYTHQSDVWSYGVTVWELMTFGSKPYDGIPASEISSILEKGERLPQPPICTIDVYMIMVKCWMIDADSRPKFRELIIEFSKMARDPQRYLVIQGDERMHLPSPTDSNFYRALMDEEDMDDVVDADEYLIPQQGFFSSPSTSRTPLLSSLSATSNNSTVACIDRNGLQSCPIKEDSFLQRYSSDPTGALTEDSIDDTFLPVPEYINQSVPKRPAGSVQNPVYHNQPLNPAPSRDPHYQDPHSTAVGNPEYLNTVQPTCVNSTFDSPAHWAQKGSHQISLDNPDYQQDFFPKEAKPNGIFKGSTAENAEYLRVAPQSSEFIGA

SMILES | IC50
CC(C)c1ccccc1Nc1nc(N)nc2[nH]c(Cc3ccc(Cl)cc3Cl)cc12 | 96.4 µM
Nc1nc(Nc2cccc(F)c2)c2cc(Cc3ccc(Cl)cc3Cl)[nH]c2n1 | 162 µM
CC(C)c1ccc(Nc2nc(N)nc3[nH]c(Cc4ccc(Cl)cc4Cl)cc23)cc1 | 45.6 µM
C#Cc1cccc(Nc2nc(N)nc3[nH]c(Cc4ccc(Cl)cc4Cl)cc23)c1 | 55.2 µM
Clc1ccc(Cc2cc3c(Nc4cccc(Br)c4)ncnc3[nH]2)c(Cl)c1 | > 300 µM
Nc1nc(Nc2ccc(Br)cc2Cl)c2cc(Cc3ccc(Cl)cc3Cl)[nH]c2n1 | > 300 µM
Nc1nc(Nc2ccc(Cl)cc2F)c2cc(Cc3ccc(Cl)cc3Cl)[nH]c2n1 | 2.5 µM
C#Cc1cccc(Nc2ncnc3[nH]c(Cc4ccc(Cl)cc4Cl)cc23)c1 | > 300 µM
Nc1nc(Nc2ccc(C(F)(F)F)c(F)c2)c2cc(Cc3ccc(Cl)cc3Cl)[nH]c2n1 | 91.7 µM
FC(F)(F)c1cccc(Nc2ncnc3[nH]c(Cc4ccc(Cl)cc4Cl)cc23)c1 | 33.1 µM
COc1ccc(OC)c(Cc2cc3c(Nc4cccc(Br)c4)ncnc3[nH]2)c1 | > 300 µM
Nc1nc(Nc2cccc(C(F)(F)F)c2)c2cc(Cc3ccc(Cl)cc3Cl)[nH]c2n1 | 27.2 µM
Cc1ccccc1Cc1cc2c(Nc3cccc(Br)c3)ncnc2[nH]1 | > 300 µM

target: T2, Platelet-derived growth factor receptor beta (Homo sapiens, UniProt P09619); experiment: Inhibition of PDGFRbeta phosphorylation in human SF539 cells after 10 mins by FLISA; conditions: not given
T2 sequence (P09619 whole entry): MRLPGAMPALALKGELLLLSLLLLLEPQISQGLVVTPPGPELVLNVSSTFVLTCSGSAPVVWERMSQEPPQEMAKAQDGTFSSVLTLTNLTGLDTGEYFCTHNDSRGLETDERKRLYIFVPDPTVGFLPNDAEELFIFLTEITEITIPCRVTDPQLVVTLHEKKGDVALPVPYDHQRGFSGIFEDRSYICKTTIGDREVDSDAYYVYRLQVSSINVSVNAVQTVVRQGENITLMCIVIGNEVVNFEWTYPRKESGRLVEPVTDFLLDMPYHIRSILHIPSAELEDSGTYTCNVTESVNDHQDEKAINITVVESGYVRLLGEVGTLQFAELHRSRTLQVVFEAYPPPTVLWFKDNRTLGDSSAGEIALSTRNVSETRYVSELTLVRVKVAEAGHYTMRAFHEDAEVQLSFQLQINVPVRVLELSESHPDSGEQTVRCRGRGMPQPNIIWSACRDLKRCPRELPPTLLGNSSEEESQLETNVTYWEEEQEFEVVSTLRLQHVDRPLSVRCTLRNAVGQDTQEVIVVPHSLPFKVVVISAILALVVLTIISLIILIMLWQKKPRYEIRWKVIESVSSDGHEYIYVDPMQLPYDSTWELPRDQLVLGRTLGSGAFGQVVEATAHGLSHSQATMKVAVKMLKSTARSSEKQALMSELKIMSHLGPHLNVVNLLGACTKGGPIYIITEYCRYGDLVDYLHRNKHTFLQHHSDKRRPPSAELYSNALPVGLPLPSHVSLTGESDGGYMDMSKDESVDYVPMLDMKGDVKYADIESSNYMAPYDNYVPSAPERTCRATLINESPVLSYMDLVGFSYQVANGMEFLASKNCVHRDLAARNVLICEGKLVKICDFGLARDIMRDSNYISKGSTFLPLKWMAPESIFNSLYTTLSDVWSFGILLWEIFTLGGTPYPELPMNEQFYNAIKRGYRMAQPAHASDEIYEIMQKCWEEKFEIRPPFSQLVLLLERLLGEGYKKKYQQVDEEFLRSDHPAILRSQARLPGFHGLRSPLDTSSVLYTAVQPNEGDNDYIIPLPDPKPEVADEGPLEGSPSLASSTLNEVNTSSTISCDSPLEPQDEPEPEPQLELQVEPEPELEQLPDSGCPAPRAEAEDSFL

SMILES | IC50
CC(C)c1ccccc1Nc1nc(N)nc2[nH]c(Cc3ccc(Cl)cc3Cl)cc12 | 43 µM
Nc1nc(Nc2cccc(F)c2)c2cc(Cc3ccc(Cl)cc3Cl)[nH]c2n1 | 183 µM
CC(C)c1ccc(Nc2nc(N)nc3[nH]c(Cc4ccc(Cl)cc4Cl)cc23)cc1 | 175 µM
C#Cc1cccc(Nc2nc(N)nc3[nH]c(Cc4ccc(Cl)cc4Cl)cc23)c1 | > 300 µM
Clc1ccc(Cc2cc3c(Nc4cccc(Br)c4)ncnc3[nH]2)c(Cl)c1 | 220 µM
Nc1nc(Nc2ccc(Br)cc2Cl)c2cc(Cc3ccc(Cl)cc3Cl)[nH]c2n1 | > 300 µM
Nc1nc(Nc2ccc(Cl)cc2F)c2cc(Cc3ccc(Cl)cc3Cl)[nH]c2n1 | 24.6 µM
C#Cc1cccc(Nc2ncnc3[nH]c(Cc4ccc(Cl)cc4Cl)cc23)c1 | 142 µM
Nc1nc(Nc2ccc(C(F)(F)F)c(F)c2)c2cc(Cc3ccc(Cl)cc3Cl)[nH]c2n1 | > 300 µM
FC(F)(F)c1cccc(Nc2ncnc3[nH]c(Cc4ccc(Cl)cc4Cl)cc23)c1 | 110 µM
COc1ccc(OC)c(Cc2cc3c(Nc4cccc(Br)c4)ncnc3[nH]2)c1 | 171 µM
Nc1nc(Nc2cccc(C(F)(F)F)c2)c2cc(Cc3ccc(Cl)cc3Cl)[nH]c2n1 | > 300 µM
Cc1ccccc1Cc1cc2c(Nc3cccc(Br)c3)ncnc2[nH]1 | 182 µM
Cc1ccccc1Cc1cc2c(Nc3cccc(Br)c3)nc(N)nc2[nH]1 | > 50 µM

tested on: A-431; experiment: Antiproliferative activity against human A431 cells after 48 hrs by quant dye staining-based UV spectroscopy; assay type: functional, cell-based; conditions: A-431, 48 h

SMILES | IC50
CC(C)c1ccccc1Nc1nc(N)nc2[nH]c(Cc3ccc(Cl)cc3Cl)cc12 | 160 µM
Nc1nc(Nc2cccc(F)c2)c2cc(Cc3ccc(Cl)cc3Cl)[nH]c2n1 | 45.2 µM
CC(C)c1ccc(Nc2nc(N)nc3[nH]c(Cc4ccc(Cl)cc4Cl)cc23)cc1 | 26.2 µM
C#Cc1cccc(Nc2nc(N)nc3[nH]c(Cc4ccc(Cl)cc4Cl)cc23)c1 | 9.5 µM
Clc1ccc(Cc2cc3c(Nc4cccc(Br)c4)ncnc3[nH]2)c(Cl)c1 | 4.5 µM
Nc1nc(Nc2ccc(Br)cc2Cl)c2cc(Cc3ccc(Cl)cc3Cl)[nH]c2n1 | 16.2 µM
Nc1nc(Nc2ccc(Cl)cc2F)c2cc(Cc3ccc(Cl)cc3Cl)[nH]c2n1 | 4.9 µM
C#Cc1cccc(Nc2ncnc3[nH]c(Cc4ccc(Cl)cc4Cl)cc23)c1 | > 300 µM
Nc1nc(Nc2ccc(C(F)(F)F)c(F)c2)c2cc(Cc3ccc(Cl)cc3Cl)[nH]c2n1 | 13.8 µM
FC(F)(F)c1cccc(Nc2ncnc3[nH]c(Cc4ccc(Cl)cc4Cl)cc23)c1 | > 300 µM
COc1ccc(OC)c(Cc2cc3c(Nc4cccc(Br)c4)ncnc3[nH]2)c1 | 191 µM
Nc1nc(Nc2cccc(C(F)(F)F)c2)c2cc(Cc3ccc(Cl)cc3Cl)[nH]c2n1 | 195 µM
Cc1ccccc1Cc1cc2c(Nc3cccc(Br)c3)ncnc2[nH]1 | 9.5 µM

target: T1, Vascular endothelial growth factor receptor 2; experiment: Ratio of semaxanib IC50 to compound IC50 for VEGFR2 phosphorylation in human U251 cells; assay type: cell-based; conditions: U-251

SMILES | Ratio IC50
Nc1nc(Nc2cccc(F)c2)c2cc(Cc3ccc(Cl)cc3Cl)[nH]c2n1 | 40
CC(C)c1ccc(Nc2nc(N)nc3[nH]c(Cc4ccc(Cl)cc4Cl)cc23)cc1 | 8
Nc1nc(Nc2ccc(Br)cc2Cl)c2cc(Cc3ccc(Cl)cc3Cl)[nH]c2n1 | 100
Nc1nc(Nc2ccc(Cl)cc2F)c2cc(Cc3ccc(Cl)cc3Cl)[nH]c2n1 | 0.26

tested on: B16-F10; experiment: Antitumor activity against mouse B16F10 cells xenografted in NCr nu/nu mouse assessed as inhibition of tumor growth at 35 mg/kg, ip administered after 9 days of tumor implantation for weekly 3 times measured on day 28 post-implantation; assay type: functional, organism-based; design: dose 35 mg/kg; conditions: not given
Outline: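 B16-F10 cells (50,000) implanted SQ behind the ear of 8-week-old male athymic NCr nu/nu mice, 5–6/group, two experiments. IP dosing in sterile water (from 30 mM DMSO stocks) Mon/Wed/Fri from day 9; water-only shams. Length, width and depth measured by calipers three times weekly; volume = L×W×D. Growth rate is the linear-regression slope from day 9 to day 28. Mean ± SEM, one-way ANOVA.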

SMILES | inhibition
Nc1nc(Nc2ccc(Br)cc2Cl)c2cc(Cc3ccc(Cl)cc3Cl)[nH]c2n1 | Active
Cc1ccccc1Cc1cc2c(Nc3cccc(Br)c3)nc(N)nc2[nH]1 | Active

tested on: B16-F10; experiment: Antitumor activity against mouse B16F10 cells xenografted in NCr nu/nu mouse assessed as antiangiogenic activity-related decrease in tumor vascularity at 35 mg/kg, ip administered after 9 days of tumor implantation for weekly 3 times measured on day 28 post-implantation; assay type: functional, organism-based; design: dose 35 mg/kg; conditions: not given
Outline: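 50,000 B16-F10 melanoma cells injected SQ behind the ear of 8-week-old male athymic NCr nu/nu mice, 5–6 animals/group, two experiments. IP dosing in sterile water (from 30 mM DMSO stocks) Mon/Wed/Fri from day 9; shams got water. Tumors excised day 28, formalin-fixed, paraffin-embedded, H&E stained. Vessels counted per unit area in 5 fields at 100× and averaged. Mean ± SEM, one-way ANOVA, Neuman-Keuls.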

SMILES | inhibition
Nc1nc(Nc2ccc(Br)cc2Cl)c2cc(Cc3ccc(Cl)cc3Cl)[nH]c2n1 | Active
Cc1ccccc1Cc1cc2c(Nc3cccc(Br)c3)nc(N)nc2[nH]1 | Active

tested on: B16-F10; experiment: Antitumor activity against mouse B16F10 cells xenografted in NCr nu/nu mouse assessed as inhibition of lung metastasis at 35 mg/kg, ip administered after 9 days of tumor implantation for weekly 3 times measured on day 28 post-implantation by hematoxylin-eosin staining; assay type: functional, organism-based; design: dose 35 mg/kg; conditions: not given
Outline: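 Male athymic NCr nu/nu mice (8 weeks) received 50,000 B16-F10 cells SQ behind the ear, 5–6/group, two experiments. Drug given IP in sterile water (from 30 mM DMSO stocks) Mon/Wed/Fri starting day 9; shams received water. On day 28 lungs excised, formalin-fixed, paraffin-embedded. Metastases per lung lobe counted on three H&E sections. Mean ± SEM, one-way ANOVA with Neuman-Keuls.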

SMILES | inhibition
Nc1nc(Nc2ccc(Br)cc2Cl)c2cc(Cc3ccc(Cl)cc3Cl)[nH]c2n1 | Active
Cc1ccccc1Cc1cc2c(Nc3cccc(Br)c3)nc(N)nc2[nH]1 | Active

tested on: B16-F10; experiment: not given; conditions: Mus musculus, 10 mg/kg

SMILES | inhibition
Cc1[nH]c(/C=C2\C(=O)Nc3ccccc32)c(C)c1CCC(=O)O [ORANTINIB] | Active

tested on: B16-F10; experiment: not given; conditions: Mus musculus, 10 mg/kg; remark: another data set of the same source

SMILES | inhibition
Cc1[nH]c(/C=C2\C(=O)Nc3ccccc32)c(C)c1CCC(=O)O [ORANTINIB] | Active

tested on: B16-F10; experiment: not given; conditions: Mus musculus, 10 mg/kg; remark: another data set of the same source

SMILES | inhibition
Cc1[nH]c(/C=C2\C(=O)Nc3ccccc32)c(C)c1CCC(=O)O [ORANTINIB] | Active

target: T2, Platelet-derived growth factor receptor beta; experiment: Inhibition of PDGF-stimulated PDGFRbeta phosphorylation expressed in human SF-539 cells by chemiluminescence assay; conditions: not given

SMILES | IC50
Cc1[nH]c(/C=C2\C(=O)Nc3ccccc32)c(C)c1CCC(=O)O [ORANTINIB] | 0.1 µM
